Target: not listed separately
Experiment: Compound was evaluated for the ability to inhibitH+/K+ -ATPase formation in rabbit gastric glands.
Format: functional, tissue-based, Oryctolagus cuniculus, Stomach
Details: not given
Method in brief: (§1)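 Isolated rabbit gastric glands (collagenase-digested corpus mucosa, 37 °C ~1 h, rinsed, in respiratory medium pH 7.4). 10 mg wet weight glands incubated in RM with 0.05 μCi [14C]aminopyrine, stimulated with 10^-4 M histamine, 37 °C, 1 h shaking. Acid formation read as aminopyrine uptake. Inhibitors diluted in methanol, final 1%. IC50 = 50% inhibition.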

Row | IC50 | Structure (SMILES)
1 | 0.99 uM l-1 | Cc1nc2c(/C=C/c3ccccc3)cccn2c1C
2 | 17.5 uM l-1 | Cc1nc2c(/C=C\c3ccccc3)cccn2c1C

Species on record: Sus scrofa
Experiment: The percent of compound protonated at pH 7.4 in purified H+/K+ -ATPase from hog stomach.
Details: not given

Row | Protonated | Structure (SMILES)
3 | 0.158% | Cc1nc2c(OCc3ccccc3)nccn2c1N
4 | 3.83% | Cc1nc2c(CCc3ccccc3)cccn2c1CC#N
5 | 3.83% | Cc1nc2c3c(ccn2c1CC#N)CCC(c1ccccc1)O3 (racemic)
6 | 44.3% | Cc1nc2c(CCc3ccccc3)cccn2c1N
7 | 1.83% | Cc1ccn2c(CC#N)c(C)nc2c1OCc1ccccc1
8 | 20.4% | Cc1nc2c(OCc3ccccc3)cccn2c1N
9 | 3.83% | Cc1nc2c(C/C=C/c3ccccc3)cccn2c1CC#N
10 | 1.96% | Cc1nc2c(/C=C/Cc3ccccc3)cccn2c1CC#N
11 | 18.3% | Cc1nc2c(/C=C/Cc3ccccc3)cccn2c1N

Tested on: not listed separately
Experiment: Inhibitory activity against histamine-stimulated gastric acid secretion in adult mengrel dogs, with surgically prepared Heidenhain pouches after intravenous administration
Format: functional
Details: Canis lupus familiaris, Stomach
Method in brief: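 Adult mongrel dogs with surgically prepared Heidenhain pouches, acid secretion stimulated by histamine. Intravenous dosing, 0.1-5 mg/kg. Acid output reduction measured against the non-drug control in the same animal. ED50 from linear regression, with 95% confidence limits.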

Row | Structure (SMILES) | ED50
12 | Cc1nc2c(CCc3ccccc3)cccn2c1CC#N | 0.1 mg/kg
13 | Cc1nc2c(/C=C/c3ccccc3)cccn2c1C | 0.7 mg/kg

Species on record: Oryctolagus cuniculus
Experiment: The percent of compound protonated at pH 7.4.
Format: functional
Details: not given

Row | Structure (SMILES) | Protonated
14 | Cc1nc2c(/C=C/c3ccccc3)cccn2c1C | 38.7%
15 | Cc1nc2c(/C=C\c3ccccc3)cccn2c1C | 38.7%

Tested on: not listed separately
Experiment: Inhibitory activity against histamine-stimulated gastric acid secretion in adult mengrel dogs, with surgically prepared Heidenhain pouches after peroral administration
Format: functional
Details: Canis lupus familiaris, Stomach, po
Method in brief: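 Heidenhain pouch mongrel dogs under histamine-stimulated acid secretion, oral dosing 2-8 mg/kg. Reduction in acid output taken relative to the untreated control value in the same dog. ED50 by linear regression, with 95% confidence limits.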

Row | Structure (SMILES) | ED50
16 | Cc1nc2c(CCc3ccccc3)cccn2c1CC#N | > 4.4 mg/kg
17 | Cc1nc2c(/C=C/c3ccccc3)cccn2c1C | 4.8 mg/kg

Tested on: not listed separately
Experiment: pKa value of the compound.
Format: physicochemical
Details: not given

Row | pKa | Structure (SMILES)
18 | 4.6 | Cc1nc2c(OCc3ccccc3)nccn2c1N
19 | 6 | Cc1nc2c(CCc3ccccc3)cccn2c1CC#N
20 | 6 | Cc1nc2c3c(ccn2c1CC#N)CCC(c1ccccc1)O3 (racemic)
21 | 7.3 | Cc1nc2c(CCc3ccccc3)cccn2c1N
22 | 7.2 | Cc1nc2c(/C=C/c3ccccc3)cccn2c1C
23 | 5.67 | Cc1ccn2c(CC#N)c(C)nc2c1OCc1ccccc1
24 | 5.5 | Cc1nc2c(OCc3ccccc3)cccn2c1CC#N
25 | 6.81 | Cc1nc2c(OCc3ccccc3)cccn2c1N
26 | 6 | Cc1nc2c(C/C=C/c3ccccc3)cccn2c1CC#N
27 | 7.2 | Cc1nc2c(/C=C\c3ccccc3)cccn2c1C
28 | 5.7 | Cc1nc2c(/C=C/Cc3ccccc3)cccn2c1CC#N
29 | 6.75 | Cc1nc2c(/C=C/Cc3ccccc3)cccn2c1N

Target: not listed separately
Experiment: Compound was evaluated for the ability to inhibit H+/K+ -ATPase formation in rabbit gastric glands.
Format: functional, tissue-based, Oryctolagus cuniculus, Stomach
Details: not given
Method in brief: as §1

Row | IC50 | Structure (SMILES)
30 | 8.08 uM l-1 | Cc1nc2c(OCc3ccccc3)nccn2c1N
31 | 0.13 uM l-1 | Cc1nc2c(CCc3ccccc3)cccn2c1CC#N
32 | 0.064 uM l-1 | Cc1nc2c3c(ccn2c1CC#N)CCC(c1ccccc1)O3 (racemic)
33 | 1.46 uM l-1 | Cc1nc2c(CCc3ccccc3)cccn2c1N
34 | 0.4 uM l-1 | Cc1ccn2c(CC#N)c(C)nc2c1OCc1ccccc1
35 | 0.31 uM l-1 | Cc1nc2c(OCc3ccccc3)cccn2c1N
36 | 442 uM l-1 | Cc1nc2c(C/C=C/c3ccccc3)cccn2c1CC#N
37 | 3.8 uM l-1 | Cc1nc2c(/C=C/Cc3ccccc3)cccn2c1CC#N
38 | 14.1 uM l-1 | Cc1nc2c(/C=C/Cc3ccccc3)cccn2c1N

Target: not listed separately
Experiment: Compound was evaluated for the ability to inhibit purified H+/K+ -ATPase at pH 7.4, by using gastric membrane vesicles prepared from hog stomach.
Format: functional, tissue-based, Sus scrofa
Details: not given
Method in brief: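 Lyophilized, K+-permeable hog gastric membrane vesicles (10 μg) preincubated with inhibitor 30 min at 37 °C in 2 mM Pipes-Tris pH 7.4 with 10 mM KCl. Reaction started with 2 mM ATP/2 mM MgCl2. Read-out is inorganic phosphate release. K+-stimulated activity = total minus basal Mg2+ activity. Inhibitors added from methanol, final 1%. IC50 = 50% inhibition.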

Row | IC50 | Structure (SMILES)
39 | 178 uM l-1 | Cc1nc2c(OCc3ccccc3)nccn2c1N
40 | 2 uM l-1 | Cc1nc2c(CCc3ccccc3)cccn2c1CC#N
41 | 0.092 uM l-1 | Cc1nc2c3c(ccn2c1CC#N)CCC(c1ccccc1)O3 (racemic)
42 | 2.1 uM l-1 | Cc1nc2c(CCc3ccccc3)cccn2c1N
43 | 1.68 uM l-1 | Cc1nc2c(/C=C/c3ccccc3)cccn2c1C
44 | 13.7 uM l-1 | Cc1ccn2c(CC#N)c(C)nc2c1OCc1ccccc1
45 | 0.89 uM l-1 | Cc1nc2c(OCc3ccccc3)cccn2c1N
46 | 206 uM l-1 | Cc1nc2c(C/C=C/c3ccccc3)cccn2c1CC#N
47 | 28.4 uM l-1 | Cc1nc2c(/C=C\c3ccccc3)cccn2c1C
48 | 14 uM l-1 | Cc1nc2c(/C=C/Cc3ccccc3)cccn2c1CC#N
49 | 8.6 uM l-1 | Cc1nc2c(/C=C/Cc3ccccc3)cccn2c1N

Source: ChEMBL document CHEMBL1125872, “Antiulcer agents. 5. Inhibition of gastric H+/K(+)-ATPase by substituted imidazo[1,2-a]pyridines and related analogues and its implication in modeling the high affinity potassium ion binding site of the gastric proton pump enzyme” (J Med Chem, 1991)
